Assays:
K562 = test: Cytotoxicity against human K562 cells assessed as reduction in cell viability after 72 hrs by MTT assay; format: functional, cell-based; conditions: K562, 72 h
Method in brief: (§1)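 Cells were grown in medium with 10% FBS, 2 mM L-glutamine, penicillin and streptomycin at 37 °C, 5% CO2. Seeding per well was 0.1 × 10^6 for leukaemia, PC3, L929 and NCI-H460, and 0.7 × 10^5 for HCT-116. Compounds in DMSO (0.1% final) were applied for 72 h. MTT (0.5 mg/mL) was added for 3 h, formazan dissolved in DMSO, and absorbance read at 550 nm. IC50 by nonlinear regression; three independent experiments in triplicate.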

[1] = Selectivity index, ratio of IC50 for mouse L929 cells to IC50 for human PC3 cells after 72 hrs by MTT assay; format: toxicity; conditions: L929 cells versus PC3 cells, read-out: Ratio IC50
Method in brief: (§2)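 Both cell types were kept in medium with 10% FBS, 2 mM L-glutamine and penicillin/streptomycin at 37 °C, 5% CO2. Seeding was 0.7 × 10^5 cells per well for HCT-116, 0.1 × 10^6 for the other lines. Cells got compound in DMSO (0.1% final) for 72 h, then 0.5 mg/mL MTT for 3 h, with formazan read at 550 nm. IC50 came from nonlinear regression over three independent experiments in triplicate. SI is the L929 IC50 divided by the cancer-line IC50.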

[2] = Selectivity index, ratio of IC50 for mouse L929 cells to IC50 for human NCI-H460 cells after 72 hrs by MTT assay; format: toxicity; conditions: L929 cells versus NCI-H460 cells, read-out: Ratio IC50; method in brief: as §2
[3] = Cytotoxicity against human Lucena1 cells assessed as reduction in cell viability after 72 hrs by MTT assay; format: functional, cell-based; conditions: Lucena 1, 72 h; method in brief: as §1
HL-60 = test: Cytotoxicity against human HL-60 cells assessed as reduction in cell viability after 72 hrs by MTT assay; format: functional, cell-based; conditions: HL-60, 72 h
Method in brief: as §1, with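 “CO2.” for “CO2. Seeding per well was 0.1 × 10^6 for leukaemia, PC3, L929 and NCI-H460, and 0.7 × 10^5 for HCT-116.”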

[4] = Selectivity index, ratio of IC50 for mouse L929 cells to IC50 for human HL-60cells after 72 hrs by MTT assay; format: toxicity; conditions: L929 cells versus HL-60 cells, read-out: Ratio IC50; method in brief: as §2
[5] = Selectivity index, ratio of IC50 for mouse L929 cells to IC50 for human K-562 cells after 72 hrs by MTT assay; format: toxicity; conditions: L929 cells versus K-562 cells, read-out: Ratio IC50; method in brief: as §2
PC-3 = test: Cytotoxicity against human PC-3 cells assessed as reduction in cell viability after 72 hrs by MTT assay; format: functional, cell-based; conditions: PC-3, 72 h; method in brief: as §1
NCI-H460 = test: Cytotoxicity against human NCI-H460 cells assessed as reduction in cell viability after 72 hrs by MTT assay; format: functional, cell-based; conditions: NCI-H460, 72 h
Method in brief: as §1, with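 “CO2.” for “CO2. Seeding per well was 0.1 × 10^6 for leukaemia, PC3, L929 and NCI-H460, and 0.7 × 10^5 for HCT-116.”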

[6] = Selectivity index, ratio of IC50 for mouse L929 cells to IC50 for human Lucena1 cells after 72 hrs by MTT assay
Method in brief: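 Selectivity index is the ratio of IC50 in murine L929 fibroblasts to IC50 in Lucena 1 cells, each measured by 72 h MTT assay (absorbance 550 nm). IC50 values came from nonlinear regression of three independent experiments in triplicate.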

HCT-116 = test: Cytotoxicity against human HCT-116 cells assessed as reduction in cell viability after 72 hrs by MTT assay; format: functional, cell-based; conditions: HCT-116, 72 h; method in brief: as §1
[7] = Selectivity index, ratio of IC50 for mouse L929 cells to IC50 for human HCT116 cells after 72 hrs by MTT assay; format: toxicity; conditions: L929 cells versus HCT116 cells, read-out: Ratio IC50; method in brief: as §2
L929 = test: Cytotoxicity against mouse L929 cells assessed as reduction in cell viability after 72 hrs by MTT assay; format: cell-based; conditions: L929, 72 h; method in brief: as §1
Trypanosoma cruzi = test: Antitrypanosomal activity against Trypanosoma cruzi Y strain bloodstream trypomastigotes assessed as lysis of parasite in presence of 5 % mouse blood incubated for 24 hrs by Neubauer chamber method; format: functional, organism-based
Method in brief: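 Y strain bloodstream trypomastigotes came from infected albino mice at peak parasitaemia, purified by differential centrifugation, in RPMI at 10^7 cells/mL with 10% mouse blood. They were mixed 1:1 with compound at twice the final concentration (5% blood final), 24 h at 4 °C, with DMSO ≤0.4% final. Neubauer chamber counting; IC50 is 50% lysis; at least three independent experiments.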

[8] = Cytotoxicity against albino Swiss mouse peritoneal macrophages assessed as reduction in cell viability incubated for 24 hrs by Presto blue assay; format: tissue-based, Macrophage; conditions: read-out: LC50
Method in brief: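 Primary peritoneal macrophages from Albino Swiss mice were seeded at 2.5 × 10^4 cells per well in RPMI-1640 (pH 7.2, 10% FBS, 2 mM glutamine) and grown 24 h at 37 °C. They were then treated 24 h at 37 °C with compound from DMSO stock (final DMSO ≤0.4%).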

[9] = Selectivity index, ratio of LC50 for cytotoxicity against albino Swiss mouse peritoneal macrophages to IC50 for Antitrypanosomal activity against Trypanosoma cruzi Y strain bloodstream trypomastigotes assessed as lysis of parasite in presence of 5 % mouse blood; format: toxicity
Method in brief: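 Y-strain bloodstream trypomastigotes came from infected albino mice at peak parasitaemia and were purified by differential centrifugation. They were resuspended at 10^7/mL in RPMI with 10% mouse blood and mixed 1:1 with compound at twice the final concentration (DMSO ≤0.4%). Incubation was 24 h at 4 °C (5% blood per footnote).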

Row | SMILES | IC50 (K562) | selectivity ratio at 72 h [1] | selectivity ratio at 72 h [2] | IC50 [3] | IC50 (HL-60) | selectivity ratio at 72 h [4] | selectivity ratio at 72 h [5] | IC50 (PC-3) | IC50 (NCI-H460) | Ratio IC50 [6] | IC50 (HCT-116) | selectivity ratio at 72 h [7] | IC50 (L929) | IC50 (Trypanosoma cruzi) | CC50 at 24 h [8] | selectivity ratio [9]
1 | C#CCOC1=C/C(=N\c2ccc(OC)cc2)c2ccccc2C1=O | > 20 µM | 3.6 | 3.3 | 11.4 µM | 7.18 µM | 4.4 | 1 | 8.82 µM | 9.45 µM | 2.8 | 10.7 µM | 2.9 | > 20 µM |  |  | 
2 | C#CCOC1=C/C(=N\c2ccc(I)cc2)c2ccccc2C1=O | 17 µM | 1 | 1 | 15.1 µM | 11.9 µM | 2 | 1.4 | > 20 µM | > 20 µM | 1.6 | 16.5 µM | 1.5 | > 20 µM |  |  | 
3 | C#CCOC1=C/C(=N\c2ccc(C(C)=O)cc2)c2ccccc2C1=O | > 20 µM | 24 | 1 | 16.2 µM | > 20 µM | 1.1 | 1 | 12.5 µM | > 20 µM | 1.9 | > 20 µM | 1 | > 20 µM |  |  | 
4 | C#CCOC1=C/C(=N\c2ccc(C)cc2)c2ccccc2C1=O | > 20 µM | 1.8 | 2 | 14.1 µM | 12 µM | 2.8 | 1.5 | 18.4 µM | 16.9 µM | 2.4 | > 20 µM | 1.6 | > 20 µM |  |  | 
5 | Cc1ccc(S(=O)(=O)n2cc(COC3=C/C(=N\c4ccc(I)cc4)c4ccccc4C3=O)nn2)cc1 | 10.8 µM | 1 | 1 | 2.9 µM | 6.31 µM | 2.6 | 1.5 | > 16.4 µM | > 16.4 µM | 5.6 | > 16.4 µM | 1 | > 16.4 µM | > 500 µM | > 100 µM | 
6 | COc1cccc2c1C(=O)c1c(O)c3c(c(O)c1C2=O)C[C@@](O)(C(=O)CO)C[C@@H]3O[C@H]1C[C@H](N)[C@H](O)[C@H](C)O1 [DOXORUBICIN] | 0.49 µM |  |  | 0.18 µM |  |  |  |  |  |  |  |  |  |  |  | 
7 | Cc1ccc(S(=O)(=O)n2cc(COC3=C/C(=N\c4ccccc4)c4ccccc4C3=O)nn2)cc1 | 12.2 µM | 1 | 2.9 | 3.67 µM | 6.71 µM | 3.1 | 1.7 | > 20 µM | 7.22 µM | 5.6 | 5.37 µM | 3.8 | > 20 µM | > 500 µM | 80.8 µM | > 6.19
8 | CC(=O)c1ccc(/N=C2\C=C(OCc3cn(S(=O)(=O)c4ccc(C)cc4)nn3)C(=O)c3ccccc32)cc1 | 5.52 µM | 2.7 | 0.7 | 6.46 µM | 5.3 µM | 2 | 1.9 | 3.91 µM | 15.8 µM | 1.7 | 6.27 µM | 1.7 | 10.8 µM | > 500 µM | 40.6 µM | > 12.3
9 | Cc1ccc(/N=C2\C=C(OCc3cn(S(=O)(=O)c4ccc(C)cc4)nn3)C(=O)c3ccccc32)cc1 | 6.22 µM | 6.7 | 2.2 | 1.44 µM | 5.42 µM | 3.3 | 2.9 | 2.65 µM | 8.02 µM | 12.3 | 3.61 µM | 4.9 | 17.7 µM | > 500 µM | 88.5 µM | > 5.65
10 | Cc1ccc(S(=O)(=O)n2cc(COC3=C/C(=N\c4ccc(F)cc4)c4ccccc4C3=O)nn2)cc1 | 7.7 µM | 9.8 | 2.7 | 6.58 µM | 7.52 µM | 2.6 | 2.6 | 2.03 µM | 7.36 µM | 3 | 5.75 µM | 3.5 | > 20 µM | > 500 µM | 26.9 µM | > 18.6
11 | C#CCOC1=C/C(=N\c2ccccc2)c2ccccc2C1=O | > 20 µM | 2.5 | 1.6 | > 20 µM | 17.4 µM | 2 | 1 | 14.1 µM | > 20 µM | 1.5 | > 20 µM | 1.2 | > 20 µM |  |  | 
12 | C#CCOC1=C/C(=N\c2ccc(F)cc2)c2ccccc2C1=O | 13.5 µM | 1 | 1.9 | 17 µM | 9.2 µM | 3.6 | 2.4 | > 20 µM | 17 µM | 1.9 | 18.7 µM | 1.8 | > 20 µM |  |  | 
13 | Cc1ccc(S(=O)(=O)n2cc(COC3=C/C(=N\c4ccc(Cl)cc4)c4ccccc4C3=O)nn2)cc1 | 9.8 µM | 1 | 1.6 | 3.16 µM | 6.92 µM | 2.8 | 2 | > 20 µM | 12.1 µM | 6.1 | 9.44 µM | 2 | > 20 µM | > 500 µM | > 100 µM | 
14 | C#CCOC1=C/C(=N\c2ccc(Br)cc2)c2ccccc2C1=O | > 20 µM | 1.7 | 1.3 | 12.5 µM | 14.2 µM | 1.9 | 1.2 | 15.9 µM | > 20 µM | 2.2 | > 20 µM | 1.2 | > 20 µM |  |  | 
